ChEMBL document CHEMBL5338714, “Design, synthesis and biological evaluation of biphenyl-benzamides as potent FtsZ inhibitors” (Eur J Med Chem, 2022)
In brackets after ≈: the same amount, converted by molar mass.

What was measured:
Staphylococcus aureus [1] = assay: Antibacterial activity against Staphylococcus aureus ATCC25923 assessed as bacterial growth inhibition incubated for 18 hrs by CLSI based broth microdilution method; format: functional
How it was run: (§1)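 CLSI broth microdilution. Log-phase bacteria in Mueller Hinton broth added to 2-fold serial dilutions spanning 128 to 0.25 or 2 to 0.004 µg/mL. Incubated aerobically for 18 h at 37 °C, then OD600 read. MIC is the lowest concentration giving ≥90% growth inhibition; three independent assays.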

Bacillus subtilis [2] = assay: Antibacterial activity against Bacillus subtilis ATCC9372 assessed as bacterial growth inhibition incubated for 18 hrs by CLSI based broth microdilution method; format: functional; how it was run: as §1
Staphylococcus aureus [3] = assay: Antibacterial activity against Staphylococcus aureus ATCC29213 assessed as bacterial growth inhibition incubated for 18 hrs by CLSI based broth microdilution method; format: functional; how it was run: as §1
[4] = Cytotoxicity against African green monkey Vero cells assessed as reduction in cell viability incubated for 72 hrs by alamar blue staining based assay; format: toxicity; conditions: chlorocebus sabaeus
How it was run: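 Vero cells seeded at about 2 × 10^3 per well, 37 °C, 5% CO2. Compound added after 24 h and incubated 72 h. AlamarBlue (1:10 v/v) then added for 3 h in the dark, read at Ex/Em 560/590 nm. CC50 is the lowest concentration causing 50% loss of viability.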

Bacillus subtilis [5] = assay: Antibacterial activity against Bacillus subtilis 618 assessed as bacterial growth inhibition incubated for 18 hrs by CLSI based broth microdilution method; format: functional; how it was run: as §1
Bacillus subtilis [6] = assay: Antibacterial activity against Bacillus subtilis MG27 assessed as bacterial growth inhibition incubated for 18 hrs by CLSI based broth microdilution method; format: functional; how it was run: as §1
[7] = Selectivity index, ratio of CC50 for African green monkey Vero cells to MIC for Bacillus subtilis ATCC9372; format: toxicity, cell-based; conditions: read-out: Selectivity Index
How it was run: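 CC50 in Vero cells (72 h Alamar blue) divided by broth microdilution MIC against B. subtilis ATCC9372.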

Bacillus subtilis [8] = assay: Antibacterial activity against Bacillus subtilis BS01 assessed as bacterial growth inhibition incubated for 18 hrs by CLSI based broth microdilution method; format: functional; how it was run: as §1
[9] = Metabolic stability in rat liver microsomes assessed as half life preincubated for 5 mins followed by NADPH addition measured upto 45 mins by LC/MS analysis; format: ADME, Microsome; conditions: time < 50 min
How it was run: (§2)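 Liver microsomes at 0.75 mg/mL final protein, with test article and NADPH regeneration system (6 mM) in 100 mM phosphate buffer, pH 7.4. Preincubated 5 min at 37 °C, then started with NADPH. Quenched with acetonitrile containing internal standard at 5, 15, 30 and 45 min, centrifuged, and percent remaining measured by LC/MS. Ketanserin served as reference.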

[10] = Metabolic stability in human liver microsomes assessed as half life preincubated for 5 mins followed by NADPH addition measured upto 45 mins by LC/MS analysis; format: ADME, Microsome; conditions: time < 50 min; how it was run: as §2
[11] = Metabolic stability in rat liver microsomes assessed as intrinsic clearance preincubated for 5 mins followed by NADPH addition measured upto 45 mins by LC/MS analysis; format: ADME, Microsome; conditions: time < 50 min, read-out: CLH; how it was run: as §2
[12] = Metabolic stability in mouse liver microsomes assessed as half life preincubated for 5 mins followed by NADPH addition measured upto 45 mins by LC/MS analysis; format: ADME, Microsome; conditions: time < 50 min; how it was run: as §2
[13] = Metabolic stability in human liver microsomes assessed as intrinsic clearance preincubated for 5 mins followed by NADPH addition measured upto 45 mins by LC/MS analysis; format: ADME, Microsome; conditions: time < 50 min, read-out: CLH; how it was run: as §2
[14] = Metabolic stability in mouse liver microsomes assessed as intrinsic clearance preincubated for 5 mins followed by NADPH addition measured upto 45 mins by LC/MS analysis; format: ADME, Microsome; conditions: time < 50 min, read-out: CLH; how it was run: as §2

MIC (Staphylococcus aureus [1]) | MIC (Bacillus subtilis [2]) | MIC (Staphylococcus aureus [3]) | SMILES | also measured
1 µg/mL (≈ 2.39 µM) | 0.125 µg/mL (≈ 0.299 µM) | 1 µg/mL (≈ 2.39 µM) | Cc1cc(Cl)ccc1-c1cccc(C(CO)Oc2ccc(F)c(C(N)=O)c2F)c1 (centres undefined) | 
1 µg/mL (≈ 2.62 µM) | 0.125 µg/mL (≈ 0.328 µM) | 1 µg/mL (≈ 2.62 µM) | CCCc1ccc(-c2cccc(COc3ccc(F)c(C(N)=O)c3F)c2)cc1 | 
0.5 µg/mL (≈ 1.36 µM) | 0.125 µg/mL (≈ 0.34 µM) | 0.5 µg/mL (≈ 1.36 µM) | CCc1ccc(-c2cccc(COc3ccc(F)c(C(N)=O)c3F)c2)cc1 | 
2 µg/mL (≈ 5.89 µM) | 0.5 µg/mL (≈ 1.47 µM) | 2 µg/mL (≈ 5.89 µM) | NC(=O)c1c(F)ccc(OCc2cccc(-c3ccccc3)c2)c1F | 
32 µg/mL (≈ 122 µM) | 16 µg/mL (≈ 60.8 µM) | 64 µg/mL (≈ 243 µM) | NC(=O)c1c(F)ccc(OCc2ccccc2)c1F | 
1 µg/mL (≈ 2.35 µM) | 0.063 µg/mL (≈ 0.148 µM) | 1 µg/mL (≈ 2.35 µM) | NC(=O)c1c(F)ccc(OCc2cccc(-c3ccc(C(F)(F)F)cc3F)c2)c1F | 
0.25 µg/mL (≈ 0.593 µM) | 0.031 µg/mL (≈ 0.0736 µM) | 0.25 µg/mL (≈ 0.593 µM) | Cc1cc(C(F)(F)F)ccc1-c1cccc(COc2ccc(F)c(C(N)=O)c2F)c1 | CC50 at 72 h [4]: > 20 µg/mL; MIC (Bacillus subtilis [5]): 0.031 µg/mL (≈ 0.0736 µM); MIC (Bacillus subtilis [6]): 0.063 µg/mL (≈ 0.15 µM); selectivity ratio [7]: > 1250; MIC (Bacillus subtilis [8]): 0.016 µg/mL (≈ 0.038 µM)
1 µg/mL (≈ 2.83 µM) | 0.25 µg/mL (≈ 0.707 µM) | 1 µg/mL (≈ 2.83 µM) | Cc1ccccc1-c1cccc(COc2ccc(F)c(C(N)=O)c2F)c1 | 
0.5 µg/mL (≈ 1.41 µM) | 0.125 µg/mL (≈ 0.354 µM) | 0.5 µg/mL (≈ 1.41 µM) | Cc1ccc(-c2cccc(COc3ccc(F)c(C(N)=O)c3F)c2)cc1 | 
0.5 µg/mL (≈ 1.26 µM) | 0.125 µg/mL (≈ 0.316 µM) | 1 µg/mL (≈ 2.53 µM) | CCCCc1ccc(-c2cccc(COc3ccc(F)c(C(N)=O)c3F)c2)cc1 | 
> 128 µg/mL | 1 µg/mL (≈ 2.26 µM) | > 128 µg/mL | NC(=O)c1c(F)ccc(OCc2cc(Cl)cc(-c3ccc(C(F)(F)F)cc3)c2)c1F | 
 |  |  | O=C(c1ccc(F)cc1)C1CCN(CCn2c(=O)[nH]c3ccccc3c2=O)CC1 [KETANSERIN] | half-life [9]: 14.5 min; half-life [10]: 30.4 min; CLint scaled [11]: 171 mL/min/kg; half-life [12]: 8.57 min; CLint scaled [13]: 57.1 mL/min/kg; CLint scaled [14]: 637 mL/min/kg
0.25 µg/mL (≈ 0.612 µM) | 0.031 µg/mL (≈ 0.0759 µM) | 0.25 µg/mL (≈ 0.612 µM) | NC(=O)c1c(F)ccc(OCc2cccc(-c3ccc(Cl)cc3Cl)c2)c1F | 
> 128 µg/mL | 2 µg/mL (≈ 5.06 µM) | > 128 µg/mL | CC(C)(C)c1ccc(-c2cccc(COc3ccc(F)c(C(N)=O)c3F)c2)cc1 | 
> 128 µg/mL | 0.5 µg/mL (≈ 1.31 µM) | > 128 µg/mL | CC(C)c1ccc(-c2cccc(COc3ccc(F)c(C(N)=O)c3F)c2)cc1 | 
> 128 µg/mL | > 128 µg/mL | > 128 µg/mL | NC(=O)c1cc(C(F)(F)F)ccc1-c1cccc(COc2ccc(F)c(C(N)=O)c2F)c1 | 

SMILES | MIC (Staphylococcus aureus [1]) | MIC (Bacillus subtilis [2]) | MIC (Staphylococcus aureus [3]) | also measured
NC(=O)c1c(F)ccc(OCc2nc3cc(Cl)cnc3s2)c1F | 1 µg/mL (≈ 2.81 µM) | 0.5 µg/mL (≈ 1.41 µM) | 1 µg/mL (≈ 2.81 µM) | 
